Measured values published in ChEMBL document CHEMBL1828575, “Design, synthesis and antiproliferative activities of biarylolefins based on polyhydroxylated and carbohydrate scaffolds” (Eur J Med Chem, 2011).

Key:
Format in all cases: functional
[1] = tested on: NCI-H522; assay: Cytotoxicity against human NCI-H522 cells assessed as cellular growth at 10 uM after 48 hrs by SRB assay
How it was run: (§1)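 NCI-60 panel lines grown in RPMI 1640 with 5% FBS and 2 mM L-glutamine. Plated at 5000–40,000 cells/well and preincubated 24 h at 37 °C, 5% CO₂, with time-zero plates fixed in TCA. Compounds, dissolved in DMSO and diluted in medium, were applied for 48 h. Cells were TCA-fixed (10% final for adherent, 16% for suspension) and stained with 0.4% SRB in 1% acetic acid. Dye was solubilised in 10 mM Tris base and read at 515 nm; growth was expressed as a percentage of untreated control.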

[2] = tested on: HCT-116; assay: Cytotoxicity against human HCT116 cells assessed as cellular growth at 10 uM after 48 hrs by SRB assay
How it was run: (§2)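 NCI60 single-dose screen of cells in RPMI 1640 with 5% FBS and 2 mM L-glutamine, preincubated 24 h at 37 °C, 5% CO₂. Cells were then exposed 48 h to compound added from DMSO stock. TCA-fixed, stained with 0.4% SRB in 1% acetic acid, dye solubilised in 10 mM Tris base and read at 515 nm. Growth is given as percent of untreated control.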

[3] = tested on: SK-MEL-5; assay: Cytotoxicity against human SK-MEL-5 cells assessed as cellular growth at 10 uM after 48 hrs by SRB assay; how it was run: as §1
[4] = tested on: NCI-H322M; assay: Cytotoxicity against human NCI-H322M cells assessed as cellular growth at 10 uM after 48 hrs by SRB assay; how it was run: as §1
[5] = tested on: LOX IMVI; assay: Antitumor activity against human LOXIMVI cells after 48 hrs by SRB assay
How it was run: (§3)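 NCI60 panel in RPMI 1640 with 5% FBS and 2 mM L-glutamine. Cells were plated at 5000–40,000/well by doubling time, held 24 h, then time-zero plates were TCA-fixed. Five concentrations (10-fold or half-log dilutions of DMSO stocks) were applied for 48 h at 37 °C, 5% CO2. Cells were fixed with cold TCA (10% final adherent, 16% suspension) and stained with 0.4% SRB. Bound dye was dissolved in 10 mM Tris and read at 515 nm. GI50, TGI and LC50 were calculated per line.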

[6] = tested on: HCT-116; assay: Antitumor activity against human HCT116 cells after 48 hrs by SRB assay; conditions: HCT-116, 48 h; how it was run: as §3
[7] = tested on: OVCAR-5; assay: Cytotoxicity against human OVCAR5 cells assessed as cellular growth at 10 uM after 48 hrs by SRB assay; how it was run: as §1
[8] = tested on: NCI/ADR-RES; assay: Cytotoxicity against human NCI/ADR-RES cells assessed as cellular growth at 10 uM after 48 hrs by SRB assay; how it was run: as §1
[9] = tested on: KM12; assay: Antitumor activity against human KM12 cells after 48 hrs by SRB assay; conditions: KM12, 48 h; how it was run: as §3
[10] = tested on: K562; assay: Cytotoxicity against human K562 cells assessed as cellular growth at 10 uM after 48 hrs by SRB assay; how it was run: as §2
[11] = tested on: HT-29; assay: Cytotoxicity against human HT-29 cells assessed as cellular growth at 10 uM after 48 hrs by SRB assay; how it was run: as §2
[12] = tested on: CCRF-CEM; assay: Antitumor activity against human CCRF-CEM cells after 48 hrs by SRB assay; how it was run: as §3
[13] = tested on: BT-549; assay: Cytotoxicity against human BT549 cells assessed as cellular growth at 10 uM after 48 hrs by SRB assay; how it was run: as §2
[14] = tested on: 786-0; assay: Antitumor activity against human 786-0 cells after 48 hrs by SRB assay; conditions: 786-0, 48 h; how it was run: as §3
[15] = tested on: UACC-62; assay: Cytotoxicity against human UACC62 cells assessed as cellular growth at 10 uM after 48 hrs by SRB assay; how it was run: as §1
[16] = tested on: SK-MEL-28; assay: Antitumor activity against human SK-MEL-28 cells after 48 hrs by SRB assay; conditions: SK-MEL-28, 48 h
How it was run: (§4)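 NCI60 panel cells grown in RPMI 1640 with 5% FBS and 2 mM L-glutamine, plated at 5000–40,000 cells/well and preincubated 24 h at 37 °C, 5% CO₂. Compound was added from DMSO at five concentrations, 10-fold or 1/2 log dilutions, then incubated 48 h.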

[17] = tested on: SF-295; assay: Antitumor activity against human SF295 cells after 48 hrs by SRB assay; conditions: SF-295, 48 h; how it was run: as §3
[18] = tested on: NCI-H460; assay: Cytotoxicity against human NCI-H460 cells assessed as cellular growth at 10 uM after 48 hrs by SRB assay; how it was run: as §1
[19] = tested on: NCI-H226; assay: Cytotoxicity against human NCI-H226 cells assessed as cellular growth at 10 uM after 48 hrs by SRB assay; how it was run: as §1
[20] = Cytotoxicity against human NCI60 cells assessed as cellular growth at 10 uM after 48 hrs by SRB assay relative to untreated control; how it was run: as §1
[21] = tested on: SR; assay: Antitumor activity against human SR cells after 48 hrs by SRB assay; how it was run: as §4
[22] = tested on: SNB-75; assay: Cytotoxicity against human SNB75 cells assessed as cellular growth at 10 uM after 48 hrs by SRB assay; how it was run: as §1
[23] = tested on: TK-10; assay: Cytotoxicity against human TK10 cells assessed as cellular growth at 10 uM after 48 hrs by SRB assay; how it was run: as §1
[24] = tested on: SF-268; assay: Antitumor activity against human SF268 cells after 48 hrs by SRB assay; conditions: SF-268, 48 h; how it was run: as §3
[25] = tested on: OVCAR-8; assay: Antitumor activity against human OVCAR8 cells after 48 hrs by SRB assay; conditions: OVCAR-8, 48 h; how it was run: as §3
[26] = tested on: KM12; assay: Cytotoxicity against human KM12 cells assessed as cellular growth at 10 uM after 48 hrs by SRB assay; how it was run: as §2
[27] = tested on: NCI-H522; assay: Antitumor activity against human NCI-H522 cells after 48 hrs by SRB assay; conditions: NCI-H522, 48 h; how it was run: as §3
[28] = read-out: LC50 (the source's name)
[29] = read-out: pLC50 (the source's name) (converted)

In the case of COc1ccc(/C(=C2/O[C@@H]([C@H]3COC(C)(C)O3)[C@H]3OC(C)(C)O[C@@H]23)c2cc(OC)c(OC)c(OC)c2)cc1O, the Activity [1] is reported as 43.38%, the Activity [2] is reported as 53.99% and the Activity [3] is reported as 59.59%. The Activity [4] was 34.81%, the GI50 [5] was 5.18 µM and the TGI [5] was > 100 µM. The CC50 [5, 28] was > 100 µM, the GI50 [6] was 4.14 µM and the LC50 (concentration giving 50% net cell kill) [6] was > 100 µM. The TGI [6] was > 100 µM, the Activity [7] was 95.38% and the Activity [8] was 10.1%. The GI50 [9] was 3.99 µM, the LC50 [9] was > 100 µM and the TGI [9] was > 100 µM. It also gave an Activity [10] of 24.28%, an Activity [11] of 107.45% and a GI50 ([12]; read-out: GI50) of 3.75 µM. The CC50 [12, 28] was > 100 µM, the TGI ([12]; read-out: TGI) was > 100 µM and the GI50 ([12]; read-out: pGI50 (converted)) was 3.72 µM. The CC50 [12, 29] was > 100 µM, the TGI ([12]; read-out: pTGI) was > 100 µM and the Activity [13] was 57.66%. The GI50 [14] was 21.2 µM, the LC50 [14] was > 100 µM and the TGI [14] was 60.6 µM. The Activity [15] was 93.16%, the LC50 (50% lethal concentration) [16] was > 100 µM and the GI50 ([16]; read-out: GI50) was 5.45 µM. The TGI ([16]; read-out: TGI) was > 100 µM, the GI50 ([16]; read-out: pGI50 (converted)) was 5.5 µM and the CC50 [16, 29] was > 100 µM. For the same molecule, the TGI ([16]; read-out: pTGI) was > 100 µM, the GI50 ([17]; read-out: GI50) was 7 µM and the CC50 [17, 28] was > 100 µM. For the same molecule, the TGI ([17]; read-out: TGI) was 37.3 µM, the GI50 ([17]; read-out: pGI50 (converted)) was 6.92 µM and the CC50 [17, 29] was > 100 µM. For the same molecule, the TGI ([17]; read-out: pTGI (converted)) was 23.4 µM, the Activity [18] was 79.36% and the Activity [19] was 107.94%. The Activity [20] was 57%, the GI50 ([21]; read-out: GI50) was 6.27 µM and the CC50 [21, 28] was > 100 µM. The TGI ([21]; read-out: TGI) was > 100 µM, the GI50 ([21]; read-out: pGI50 (converted)) was 6.31 µM and the CC50 [21, 29] was > 100 µM. The TGI ([21]; read-out: pTGI) was > 100 µM, the Activity [22] was 6.11% and the Activity [23] was 109.18%. The LC50 (concentration killing 50% of cells relative to time zero) [24] was > 100 µM, the GI50 ([24]; read-out: GI50) was 6.95 µM and the TGI ([24]; read-out: TGI) was 31.4 µM. For the same molecule, the GI50 ([24]; read-out: pGI50 (converted)) was 6.92 µM, the CC50 [24, 29] was > 100 µM and the TGI ([24]; read-out: pTGI (converted)) was 31.6 µM. For the same molecule, the GI50 ([25]; read-out: GI50) was 5.27 µM, the CC50 [25, 28] was > 100 µM and the TGI ([25]; read-out: TGI) was > 100 µM. For the same molecule, the GI50 ([25]; read-out: pGI50 (converted)) was 5.25 µM, the CC50 [25, 29] was > 100 µM and the TGI ([25]; read-out: pTGI) was > 100 µM. It also gave an Activity [26] of 26.71%, a GI50 [27] of 2.73 µM and a TGI [27] of 9.08 µM. For the same molecule, the CC50 [27, 28] was > 100 µM.
